{
  "source": "ChEMBL document CHEMBL5661979",
  "about": "“Pharmacological inhibition of BMK1 suppresses tumor growth through promyelocytic leukemia protein” (Cancer Cell, 2010)",
  "assay_type_in_all_cases": "subcellular",
  "key": {"[1]": {"biological_target": "Serine/threonine-protein kinase mTOR (Homo sapiens, UniProt P42345)", "experiment": "Inhibition of FRAP in human HeLa cells lysate pre incubated for 15 mins followed by ATP acyl phosphate probe addition and measured after 10 mins by LC-MS/MS analysis"}, "[2]": {"biological_target": "Microtubule-associated serine/threonine-protein kinase 3 (Homo sapiens, UniProt O60307)", "sequence (O60307 whole entry)": "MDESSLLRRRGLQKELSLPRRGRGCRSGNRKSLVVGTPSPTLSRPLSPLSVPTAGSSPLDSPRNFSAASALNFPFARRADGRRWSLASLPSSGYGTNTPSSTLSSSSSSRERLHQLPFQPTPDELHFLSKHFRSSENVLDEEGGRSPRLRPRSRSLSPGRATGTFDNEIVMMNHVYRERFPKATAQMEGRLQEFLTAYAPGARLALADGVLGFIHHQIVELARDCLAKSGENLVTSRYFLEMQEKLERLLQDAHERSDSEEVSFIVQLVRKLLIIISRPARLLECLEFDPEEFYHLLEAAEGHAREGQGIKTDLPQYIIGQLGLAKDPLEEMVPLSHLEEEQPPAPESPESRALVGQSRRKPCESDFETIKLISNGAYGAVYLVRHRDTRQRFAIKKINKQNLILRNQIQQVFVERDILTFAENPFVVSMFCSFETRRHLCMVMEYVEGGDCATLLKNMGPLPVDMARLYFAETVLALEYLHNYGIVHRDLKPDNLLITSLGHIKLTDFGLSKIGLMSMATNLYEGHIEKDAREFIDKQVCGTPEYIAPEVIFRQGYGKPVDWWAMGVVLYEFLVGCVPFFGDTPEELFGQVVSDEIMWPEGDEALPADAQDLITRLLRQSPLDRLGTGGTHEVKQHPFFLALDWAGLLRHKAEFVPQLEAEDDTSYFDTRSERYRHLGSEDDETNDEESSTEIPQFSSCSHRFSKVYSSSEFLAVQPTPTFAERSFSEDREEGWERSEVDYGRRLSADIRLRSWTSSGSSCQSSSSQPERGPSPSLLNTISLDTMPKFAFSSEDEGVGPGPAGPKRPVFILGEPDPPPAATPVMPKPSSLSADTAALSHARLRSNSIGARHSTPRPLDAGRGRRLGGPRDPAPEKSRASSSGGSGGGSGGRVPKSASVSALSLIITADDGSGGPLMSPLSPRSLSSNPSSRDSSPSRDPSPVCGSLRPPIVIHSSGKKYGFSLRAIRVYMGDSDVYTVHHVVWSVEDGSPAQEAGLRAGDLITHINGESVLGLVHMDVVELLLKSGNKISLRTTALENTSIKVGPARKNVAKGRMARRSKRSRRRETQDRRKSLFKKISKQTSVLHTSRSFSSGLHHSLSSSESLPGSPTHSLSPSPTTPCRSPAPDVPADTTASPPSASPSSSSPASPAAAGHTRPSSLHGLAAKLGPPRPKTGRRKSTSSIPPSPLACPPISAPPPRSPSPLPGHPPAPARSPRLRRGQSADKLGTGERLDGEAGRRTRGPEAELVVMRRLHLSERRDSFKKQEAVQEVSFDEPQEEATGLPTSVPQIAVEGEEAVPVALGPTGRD", "experiment": "Inhibition of MAST3 in human HeLa cells lysate pre incubated for 15 mins followed by ATP acyl phosphate probe addition and measured after 10 mins by LC-MS/MS analysis"}, "[3]": {"biological_target": "Serine/threonine-protein kinase MRCK beta (Homo sapiens, UniProt Q9Y5S2)", "sequence (Q9Y5S2 whole entry)": "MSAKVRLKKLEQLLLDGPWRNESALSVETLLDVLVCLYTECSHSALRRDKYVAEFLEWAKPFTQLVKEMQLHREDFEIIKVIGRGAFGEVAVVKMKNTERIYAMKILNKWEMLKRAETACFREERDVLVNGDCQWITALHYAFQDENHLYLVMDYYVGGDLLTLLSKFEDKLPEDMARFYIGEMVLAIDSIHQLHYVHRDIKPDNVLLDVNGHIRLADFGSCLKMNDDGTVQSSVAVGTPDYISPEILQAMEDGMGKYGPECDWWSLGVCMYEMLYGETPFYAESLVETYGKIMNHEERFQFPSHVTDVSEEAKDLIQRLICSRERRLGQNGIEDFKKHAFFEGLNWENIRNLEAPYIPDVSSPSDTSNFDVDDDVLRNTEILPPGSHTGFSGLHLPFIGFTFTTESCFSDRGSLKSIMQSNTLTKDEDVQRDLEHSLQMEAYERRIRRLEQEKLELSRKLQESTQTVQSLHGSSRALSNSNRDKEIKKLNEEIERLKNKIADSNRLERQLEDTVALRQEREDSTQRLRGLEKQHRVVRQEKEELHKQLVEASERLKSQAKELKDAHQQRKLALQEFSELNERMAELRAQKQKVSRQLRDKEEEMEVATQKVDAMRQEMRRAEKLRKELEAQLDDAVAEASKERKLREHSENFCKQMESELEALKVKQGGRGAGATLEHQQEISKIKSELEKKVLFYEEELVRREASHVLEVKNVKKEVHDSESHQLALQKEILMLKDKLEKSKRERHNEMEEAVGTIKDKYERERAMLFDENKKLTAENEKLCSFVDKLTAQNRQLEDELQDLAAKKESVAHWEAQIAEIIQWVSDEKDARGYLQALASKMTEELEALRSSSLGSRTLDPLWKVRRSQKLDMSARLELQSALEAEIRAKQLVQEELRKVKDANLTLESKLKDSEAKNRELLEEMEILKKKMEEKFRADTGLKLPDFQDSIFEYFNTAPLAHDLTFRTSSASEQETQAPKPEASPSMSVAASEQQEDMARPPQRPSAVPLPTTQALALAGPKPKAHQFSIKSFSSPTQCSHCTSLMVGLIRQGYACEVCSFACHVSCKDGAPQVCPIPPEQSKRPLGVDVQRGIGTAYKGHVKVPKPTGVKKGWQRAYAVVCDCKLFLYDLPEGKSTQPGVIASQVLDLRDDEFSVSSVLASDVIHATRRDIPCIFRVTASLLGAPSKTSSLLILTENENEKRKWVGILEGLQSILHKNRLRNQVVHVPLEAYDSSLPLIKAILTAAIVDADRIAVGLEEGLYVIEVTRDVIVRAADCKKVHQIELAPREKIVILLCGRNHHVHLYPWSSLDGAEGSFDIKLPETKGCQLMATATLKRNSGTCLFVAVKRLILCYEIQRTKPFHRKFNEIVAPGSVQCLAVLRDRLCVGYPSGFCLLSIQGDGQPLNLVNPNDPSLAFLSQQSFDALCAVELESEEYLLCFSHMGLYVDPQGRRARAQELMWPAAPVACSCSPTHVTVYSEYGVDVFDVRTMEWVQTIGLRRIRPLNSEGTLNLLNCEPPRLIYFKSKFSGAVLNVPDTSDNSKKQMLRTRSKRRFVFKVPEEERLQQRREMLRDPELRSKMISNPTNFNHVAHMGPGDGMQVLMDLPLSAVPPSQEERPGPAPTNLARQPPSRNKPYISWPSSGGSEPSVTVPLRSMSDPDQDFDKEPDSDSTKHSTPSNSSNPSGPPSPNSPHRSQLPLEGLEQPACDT", "experiment": "Inhibition of MRCKB in human HeLa cells lysate pre incubated for 15 mins followed by ATP acyl phosphate probe addition and measured after 10 mins by LC-MS/MS analysis"}, "[4]": {"biological_target": "Serine/threonine-protein kinase ULK3 (Homo sapiens, UniProt Q6PHR2)", "sequence (Q6PHR2 whole entry)": "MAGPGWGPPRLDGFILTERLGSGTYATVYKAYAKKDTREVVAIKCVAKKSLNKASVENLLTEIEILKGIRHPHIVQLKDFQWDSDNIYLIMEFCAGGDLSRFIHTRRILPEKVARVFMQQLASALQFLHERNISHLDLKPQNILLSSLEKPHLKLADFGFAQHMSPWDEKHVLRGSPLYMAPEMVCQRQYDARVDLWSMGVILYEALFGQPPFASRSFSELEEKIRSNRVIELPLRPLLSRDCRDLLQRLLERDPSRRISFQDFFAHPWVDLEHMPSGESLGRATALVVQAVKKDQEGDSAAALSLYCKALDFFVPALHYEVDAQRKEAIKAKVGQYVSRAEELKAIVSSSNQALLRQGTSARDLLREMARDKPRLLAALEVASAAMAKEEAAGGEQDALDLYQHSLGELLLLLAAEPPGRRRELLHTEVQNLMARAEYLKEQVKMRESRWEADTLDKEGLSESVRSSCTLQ", "experiment": "Inhibition of ULK3 in human HeLa cells lysate pre incubated for 15 mins followed by ATP acyl phosphate probe addition and measured after 10 mins by LC-MS/MS analysis"}, "[5]": {"biological_target": "Interleukin-1 receptor-associated kinase 4 (Homo sapiens, UniProt Q9NWZ3)", "sequence (Q9NWZ3 whole entry)": "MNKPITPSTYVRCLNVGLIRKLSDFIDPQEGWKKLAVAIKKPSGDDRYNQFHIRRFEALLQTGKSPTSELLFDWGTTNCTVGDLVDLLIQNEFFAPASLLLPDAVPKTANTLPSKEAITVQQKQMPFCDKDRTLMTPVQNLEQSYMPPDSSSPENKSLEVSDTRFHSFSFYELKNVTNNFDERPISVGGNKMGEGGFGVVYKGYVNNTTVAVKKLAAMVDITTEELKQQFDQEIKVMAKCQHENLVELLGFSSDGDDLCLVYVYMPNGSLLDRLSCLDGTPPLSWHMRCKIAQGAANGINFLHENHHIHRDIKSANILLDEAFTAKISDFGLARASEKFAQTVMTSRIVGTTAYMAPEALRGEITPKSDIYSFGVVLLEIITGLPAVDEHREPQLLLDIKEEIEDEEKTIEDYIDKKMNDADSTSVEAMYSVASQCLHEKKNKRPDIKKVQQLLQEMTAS", "experiment": "Inhibition of IRAK4 in human HeLa cells lysate pre incubated for 15 mins followed by ADP acyl phosphate probe addition and measured after 10 mins by LC-MS/MS analysis"}, "[6]": {"biological_target": "Serine/threonine-protein kinase 3 (Homo sapiens, UniProt Q13188)", "sequence (Q13188 whole entry)": "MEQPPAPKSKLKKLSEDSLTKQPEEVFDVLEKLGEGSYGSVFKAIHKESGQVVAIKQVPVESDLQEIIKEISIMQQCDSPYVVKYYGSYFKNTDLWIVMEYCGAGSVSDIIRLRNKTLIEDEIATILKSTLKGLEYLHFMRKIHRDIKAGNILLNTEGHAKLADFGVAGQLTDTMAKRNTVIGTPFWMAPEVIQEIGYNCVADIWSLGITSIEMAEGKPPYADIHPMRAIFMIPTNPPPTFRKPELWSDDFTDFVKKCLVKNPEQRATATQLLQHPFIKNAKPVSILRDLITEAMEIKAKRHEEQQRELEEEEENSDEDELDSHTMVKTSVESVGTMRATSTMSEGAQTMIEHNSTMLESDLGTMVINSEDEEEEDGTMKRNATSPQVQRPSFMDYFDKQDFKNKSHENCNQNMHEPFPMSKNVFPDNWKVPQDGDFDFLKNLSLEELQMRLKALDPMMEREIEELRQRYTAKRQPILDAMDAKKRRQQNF", "experiment": "Inhibition of MST2 in human HeLa cells lysate pre incubated for 15 mins followed by ADP acyl phosphate probe addition and measured after 10 mins by LC-MS/MS analysis"}, "[7]": {"biological_target": "T1, Dual specificity mitogen-activated protein kinase kinase 7 (Homo sapiens) (UniProt O14733)", "T1 sequence (whole entry)": "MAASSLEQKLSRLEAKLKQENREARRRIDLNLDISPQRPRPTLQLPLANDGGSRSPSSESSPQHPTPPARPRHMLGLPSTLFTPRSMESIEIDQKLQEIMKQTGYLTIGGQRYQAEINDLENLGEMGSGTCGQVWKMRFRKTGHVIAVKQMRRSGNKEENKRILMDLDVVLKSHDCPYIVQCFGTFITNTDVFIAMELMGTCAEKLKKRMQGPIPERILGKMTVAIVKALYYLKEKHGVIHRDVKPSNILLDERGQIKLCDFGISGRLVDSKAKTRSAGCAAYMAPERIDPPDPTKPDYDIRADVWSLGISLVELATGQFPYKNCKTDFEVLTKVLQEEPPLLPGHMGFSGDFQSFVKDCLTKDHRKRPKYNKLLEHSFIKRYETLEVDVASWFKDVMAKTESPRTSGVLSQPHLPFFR", "experiment": "Inhibition of MAP2K7 in human HeLa cells lysate at 50 uM pre incubated for 15 mins followed by ADP acyl phosphate probe addition and measured after 10 mins by LC-MS/MS analysis relative to control", "conditions": "time 25.0 min"}, "[8]": {"biological_target": "Serine/threonine-protein kinase 38-like (Homo sapiens, UniProt Q9Y2H1)", "experiment": "Inhibition of NDR2 in human HeLa cells lysate at 10 uM pre incubated for 15 mins followed by ADP acyl phosphate probe addition and measured after 10 mins by LC-MS/MS analysis relative to control", "conditions": "time 25.0 min"}, "[9]": {"biological_target": "Dual specificity mitogen-activated protein kinase kinase 1 (Homo sapiens, UniProt Q02750)", "experiment": "Inhibition of MAP2K1 in human HeLa cells lysate at 50 uM pre incubated for 15 mins followed by ATP acyl phosphate probe addition and measured after 10 mins by LC-MS/MS analysis relative to control", "conditions": "time 25.0 min"}, "[10]": {"biological_target": "p38 delta/gamma (Homo sapiens) (UniProt O15264+P53778)", "experiment": "Inhibition of p38d/p38g in human HeLa cells lysate at 10 uM pre incubated for 15 mins followed by ATP acyl phosphate probe addition and measured after 10 mins by LC-MS/MS analysis relative to control", "conditions": "time 25.0 min"}, "[11]": {"biological_target": "T2, Serine/threonine-protein kinase Sgk3 (Homo sapiens) (UniProt Q96BR1)", "T2 sequence (whole entry)": "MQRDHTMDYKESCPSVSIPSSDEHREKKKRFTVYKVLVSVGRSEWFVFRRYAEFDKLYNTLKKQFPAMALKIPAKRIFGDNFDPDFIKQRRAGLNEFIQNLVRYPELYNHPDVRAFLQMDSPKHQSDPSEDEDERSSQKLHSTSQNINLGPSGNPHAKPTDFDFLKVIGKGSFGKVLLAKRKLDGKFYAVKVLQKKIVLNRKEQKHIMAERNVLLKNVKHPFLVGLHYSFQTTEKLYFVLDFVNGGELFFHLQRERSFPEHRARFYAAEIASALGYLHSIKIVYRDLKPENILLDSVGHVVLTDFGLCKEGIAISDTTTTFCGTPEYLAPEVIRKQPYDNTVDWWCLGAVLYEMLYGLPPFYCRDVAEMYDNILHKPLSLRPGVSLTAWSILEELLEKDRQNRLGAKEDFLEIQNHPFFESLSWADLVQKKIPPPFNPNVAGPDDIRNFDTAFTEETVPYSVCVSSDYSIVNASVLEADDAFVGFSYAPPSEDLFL", "experiment": "Inhibition of SGK3 in human HeLa cells lysate at 10 uM pre incubated for 15 mins followed by ATP acyl phosphate probe addition and measured after 10 mins by LC-MS/MS analysis relative to control", "conditions": "time 25.0 min"}, "[12]": {"biological_target": "T3, Mixed lineage kinase domain-like protein (Homo sapiens) (UniProt Q8NB16)", "T3 sequence (whole entry)": "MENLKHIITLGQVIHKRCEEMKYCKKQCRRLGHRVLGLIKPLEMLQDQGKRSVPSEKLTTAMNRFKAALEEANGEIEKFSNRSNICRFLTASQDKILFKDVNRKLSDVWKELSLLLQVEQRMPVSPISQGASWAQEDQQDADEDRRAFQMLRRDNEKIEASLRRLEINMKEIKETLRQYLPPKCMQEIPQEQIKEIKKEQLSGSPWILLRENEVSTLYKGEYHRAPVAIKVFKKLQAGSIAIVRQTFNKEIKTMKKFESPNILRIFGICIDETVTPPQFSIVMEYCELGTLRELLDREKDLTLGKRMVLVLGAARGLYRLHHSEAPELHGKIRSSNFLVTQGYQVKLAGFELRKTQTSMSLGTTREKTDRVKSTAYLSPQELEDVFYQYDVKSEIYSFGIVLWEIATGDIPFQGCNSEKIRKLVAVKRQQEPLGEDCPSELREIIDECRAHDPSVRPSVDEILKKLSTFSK", "experiment": "Inhibition of MLKL in human HeLa cells lysate at 10 uM pre incubated for 15 mins followed by ATP acyl phosphate probe addition and measured after 10 mins by LC-MS/MS analysis relative to control", "conditions": "time 25.0 min"}, "[13]": {"biological_target": "Cyclin-dependent kinase 10 (Homo sapiens, UniProt Q15131)", "sequence (Q15131 whole entry)": "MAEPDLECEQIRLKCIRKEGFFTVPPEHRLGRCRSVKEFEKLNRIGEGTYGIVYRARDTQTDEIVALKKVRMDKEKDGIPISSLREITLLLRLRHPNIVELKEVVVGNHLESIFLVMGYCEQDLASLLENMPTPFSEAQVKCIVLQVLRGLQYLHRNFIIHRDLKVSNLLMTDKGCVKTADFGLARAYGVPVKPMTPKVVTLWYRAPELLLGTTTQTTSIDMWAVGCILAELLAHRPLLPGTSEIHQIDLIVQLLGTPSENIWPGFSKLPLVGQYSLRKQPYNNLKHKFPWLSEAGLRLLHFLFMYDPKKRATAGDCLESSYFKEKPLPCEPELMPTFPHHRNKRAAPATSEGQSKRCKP", "experiment": "Inhibition of CDK10 in human HeLa cells lysate at 2 uM pre incubated for 15 mins followed by ATP acyl phosphate probe addition and measured after 10 mins by LC-MS/MS analysis relative to control", "conditions": "time 25.0 min", "method_in_brief": "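KiNativ profiling in HeLa lysate (5 mg/mL total protein). Lysate incubated 15 min with inhibitor at 50, 10, 2, 0.8 or 0 μM. ATP or ADP acylphosphate probe then added (5 μM final) and reacted 10 min. Reaction stopped with urea and analysed by targeted MS, using up to four fragment ions per kinase peptide-probe conjugate. % inhibition taken against untreated lysate. Run in duplicate.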"}},
  "data": [
    {"compound": "CCOc1cc(N2CCC(O)CC2)ccc1Nc1ncc2c(n1)N(C)c1ccccc1C(=O)N2C", "values": [
      {"measurement": "IC50", "setting": "[1]", "result": "> 50", "unit": "µM"},
      {"measurement": "IC50", "setting": "[2]", "result": "> 50", "unit": "µM"},
      {"measurement": "IC50", "setting": "[3]", "result": "> 50", "unit": "µM"},
      {"measurement": "IC50", "setting": "[4]", "result": "> 50", "unit": "µM"},
      {"measurement": "IC50", "setting": "[5]", "result": "> 50", "unit": "µM"},
      {"measurement": "IC50", "setting": "[6]", "result": "> 50", "unit": "µM"},
      {"measurement": "inhibition", "setting": "[7]", "result": 4.2, "unit": "%"},
      {"measurement": "inhibition", "setting": "[8]", "result": 15.9, "unit": "%"},
      {"measurement": "inhibition", "setting": "[9]", "result": -7.3, "unit": "%"},
      {"measurement": "inhibition", "setting": "[10]", "result": 100, "unit": "%"},
      {"measurement": "inhibition", "setting": "[11]", "result": 4.4, "unit": "%"},
      {"measurement": "inhibition", "setting": "[12]", "result": -9.8, "unit": "%"},
      {"measurement": "inhibition", "setting": "[13]", "result": 3.7, "unit": "%"}
    ]}
  ]
}
